Among the data in ChEMBL document CHEMBL1137534, “Synthesis and screening for acetylcholinesterase inhibitor activity of some novel 2-butyl-1,3-diaza-spiro[4,4]non-1-en-4-ones: derivatives of irbesartan key intermediate” (Bioorg Med Chem, 2007) are IC50 values, retold here.

The target of assay [1] is T1, Acetylcholinesterase (Rattus norvegicus, UniProt P37136).
T1 sequence (P37136 whole entry): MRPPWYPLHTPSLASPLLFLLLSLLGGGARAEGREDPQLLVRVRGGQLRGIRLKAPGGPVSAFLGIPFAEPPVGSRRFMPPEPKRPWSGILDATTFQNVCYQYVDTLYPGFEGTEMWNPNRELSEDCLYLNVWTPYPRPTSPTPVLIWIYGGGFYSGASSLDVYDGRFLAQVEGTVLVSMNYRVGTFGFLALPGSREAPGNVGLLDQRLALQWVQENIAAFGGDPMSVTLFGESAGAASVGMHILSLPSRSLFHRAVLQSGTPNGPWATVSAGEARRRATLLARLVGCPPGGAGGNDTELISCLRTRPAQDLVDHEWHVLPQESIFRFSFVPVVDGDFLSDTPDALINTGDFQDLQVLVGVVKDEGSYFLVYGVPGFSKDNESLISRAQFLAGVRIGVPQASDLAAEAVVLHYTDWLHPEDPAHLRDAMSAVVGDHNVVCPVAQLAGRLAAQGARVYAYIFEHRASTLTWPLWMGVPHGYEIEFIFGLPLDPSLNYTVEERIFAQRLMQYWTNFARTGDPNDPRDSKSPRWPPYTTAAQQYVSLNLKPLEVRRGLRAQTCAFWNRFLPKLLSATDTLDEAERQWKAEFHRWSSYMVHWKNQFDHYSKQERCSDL
As to the kind of experiment: Inhibition of Wistar rat brain AChE by Ellman colorimetric assay. Summed up: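 Rat brain homogenate as the enzyme source. Ellman method with DTNB and 1.0 mM acetylthiocholine at 37 °C. Enzyme, buffer, DTNB and inhibitor were preincubated 10 min before substrate was added. Absorbance at 412 nm was read every 1 min for 10 min. Inhibitor range was 0–200 nM. IC50 is the concentration giving 50% inhibition; duplicate means.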

The target in assay [2] is Acetylcholinesterase (Electrophorus electricus, UniProt O42275). As to the kind of experiment: Inhibition of electric eel AChE by Ellman colorimetric assay. A digest of the protocol:
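Electric eel AChE stock was kept frozen in 0.1 M KH2PO4 (pH 8). Assay used phosphate buffer pH 8.0, DTNB and 1.0 mM acetylthiocholine at 37 °C, after 10 min enzyme–inhibitor preincubation. A412 was read at 1-min intervals for 10 min. Inhibitor range was 0–200 nM. IC50 was taken at 50% inhibition; duplicates, mean reported.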
In general terms: In Ellman's method for cholinesterases, released thiocholine reacts with DTNB.

Assay [3] concerns the target Acetylcholinesterase (Homo sapiens, UniProt P22303). The experiment in a line: Inhibition of human serum AChE by Ellman colorimetric assay. Summed up: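 Crude AChE was the supernatant of fresh volunteer blood mixed with 3.8% trisodium citrate (9:1) and spun at 3000 rpm, 0 °C, 20 min. Ellman assay with DTNB and 1.0 mM acetylthiocholine at 37 °C, after 10 min preincubation with inhibitor. A412 was followed over 10 min. Inhibitor range was 0–200 nM. IC50 is the 50% inhibition point; duplicate means.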

Chain of Acetylcholinesterase (Electrophorus electricus, UniProt O42275) (O42275 whole entry): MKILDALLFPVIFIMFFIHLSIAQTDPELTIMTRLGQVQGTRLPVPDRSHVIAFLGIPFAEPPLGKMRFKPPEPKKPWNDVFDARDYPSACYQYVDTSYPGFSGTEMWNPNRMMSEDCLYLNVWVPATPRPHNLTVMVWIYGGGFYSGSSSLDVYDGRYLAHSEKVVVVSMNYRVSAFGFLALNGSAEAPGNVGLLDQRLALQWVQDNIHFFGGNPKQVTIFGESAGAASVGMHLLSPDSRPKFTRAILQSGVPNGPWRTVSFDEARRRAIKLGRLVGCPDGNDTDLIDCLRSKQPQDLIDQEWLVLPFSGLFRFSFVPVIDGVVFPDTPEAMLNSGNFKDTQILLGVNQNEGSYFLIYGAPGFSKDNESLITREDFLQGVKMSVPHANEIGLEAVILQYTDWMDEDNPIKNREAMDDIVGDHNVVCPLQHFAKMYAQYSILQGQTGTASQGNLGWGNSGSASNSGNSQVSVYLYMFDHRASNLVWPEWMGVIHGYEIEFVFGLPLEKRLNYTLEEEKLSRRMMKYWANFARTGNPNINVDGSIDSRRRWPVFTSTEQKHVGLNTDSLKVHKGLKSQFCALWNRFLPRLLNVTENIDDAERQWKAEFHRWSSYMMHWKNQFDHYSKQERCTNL
Chain of Acetylcholinesterase (Homo sapiens, UniProt P22303) (P22303 whole entry): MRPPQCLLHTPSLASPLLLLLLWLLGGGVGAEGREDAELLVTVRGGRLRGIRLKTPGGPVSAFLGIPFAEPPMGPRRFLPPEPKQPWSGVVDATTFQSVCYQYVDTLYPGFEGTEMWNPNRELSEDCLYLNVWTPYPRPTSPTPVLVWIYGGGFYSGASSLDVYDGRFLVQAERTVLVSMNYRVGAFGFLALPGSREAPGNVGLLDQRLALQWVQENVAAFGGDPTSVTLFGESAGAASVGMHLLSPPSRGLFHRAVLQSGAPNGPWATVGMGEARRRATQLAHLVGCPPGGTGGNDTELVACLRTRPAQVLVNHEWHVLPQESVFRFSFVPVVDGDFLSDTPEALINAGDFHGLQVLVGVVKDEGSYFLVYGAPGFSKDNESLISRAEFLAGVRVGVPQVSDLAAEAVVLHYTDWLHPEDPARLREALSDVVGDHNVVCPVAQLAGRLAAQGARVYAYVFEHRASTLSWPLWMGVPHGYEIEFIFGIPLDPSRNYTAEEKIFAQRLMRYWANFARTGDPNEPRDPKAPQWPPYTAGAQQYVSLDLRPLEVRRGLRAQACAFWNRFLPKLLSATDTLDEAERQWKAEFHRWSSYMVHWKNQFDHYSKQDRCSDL

As for `CCCCC1=NC2(CCCC2)C(=O)N1CC(=O)c1ccc(Cl)cc1`, the half-inhibitory concentration (IC50) (as a rule, the concentration that inhibits the measured activity by half) was found to be 280 nM at Acetylcholinesterase [1], 280 nM against Acetylcholinesterase [2] and 286 nM against Acetylcholinesterase [3].

As for `CCCCC1=NC2(CCCC2)C(=O)N1Cc1ccc(-c2ccccc2C#N)cc1`, the IC50 came to 90 nM against Acetylcholinesterase [1], 90 nM on Acetylcholinesterase [2] and 82.5 nM against Acetylcholinesterase [3].

With `CN(C)C(=O)Oc1cccc([N+](C)(C)C)c1` [NEOSTIGMINE BROMIDE], the IC50 was 35 nM against Acetylcholinesterase [1] and 47.5 nM against Acetylcholinesterase [2].

Turning to `CCCCC1=NC2(CCCC2)C(=O)N1Cc1cc(OC)c(OC)cc1Br`, the figures for the IC50 on Acetylcholinesterase [1], against Acetylcholinesterase [2] and against Acetylcholinesterase [3] were 77.5 nM, 80 nM and 82.5 nM, respectively.

In the case of `CCCCC1=NC2(CCCC2)C(=O)N1Cc1ccc(Br)cc1`, the half-maximal inhibitory concentration (IC50) against Acetylcholinesterase [1] turned out to be 70 nM; against Acetylcholinesterase [2], 67.5 nM; against Acetylcholinesterase [3], 70 nM.

As to `CCCCC1=NC2(CCCC2)C(=O)N1Cc1ccc(-c2ccccc2C(=O)OC)cc1`, the IC50 worked out at 243 nM against Acetylcholinesterase [1], 236 nM against Acetylcholinesterase [2] and 241 nM at Acetylcholinesterase [3].

For `CCCCC1=NC2(CCCC2)C(=O)N1Cc1ccc([N+](=O)[O-])cc1`, the IC50 came to 134 nM at Acetylcholinesterase [1], 149 nM against Acetylcholinesterase [2] and 135 nM on Acetylcholinesterase [3].

On to `CCCCC1=NC2(CCCC2)C(=O)N1CCN1C(=O)c2ccccc2C1=O`, for which the IC50 on Acetylcholinesterase [1] worked out at 234 nM; at Acetylcholinesterase [2] it was 250 nM; on Acetylcholinesterase [3], 231 nM.

Regarding `CCCCC1=NC2(CCCC2)C(=O)N1Cc1cc2c(cc1C)OCO2`, the IC50 at Acetylcholinesterase [1] came out at 216 nM; against Acetylcholinesterase [2], 212 nM; at Acetylcholinesterase [3], 232 nM.

`CCCCC1=NC2(CCCC2)C(=O)N1Cc1ccc(-c2ccccc2C(=O)OC(C)(C)C)cc1`: the IC50 on Acetylcholinesterase [1] came out at 271 nM; against Acetylcholinesterase [2] it was 277 nM; against Acetylcholinesterase [3] it was 269 nM.
